We go through ten compounds from ChEMBL document CHEMBL1141590, “Development of peptidomimetics with a vinyl sulfone warhead as irreversible falcipain-2 inhibitors” (J Med Chem, 2008).

pIC50, pKi: −log10 of the molar value.

One assay addresses Cathepsin B (Homo sapiens, UniProt P07858). The assay is described as follows: Inhibition of human cathepsin B. An outline of the steps:
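Cathepsin B continuous progress-curve assay with Cbz-Phe-Arg-AMC at 80 µM; Kiapp corrected to zero substrate using Km 150 µM to give Kinac. Two independent runs, each in duplicate.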

The subject of a further assay is Plasmodium falciparum. Nature of the assay: Antiplasmodial activity against Plasmodium falciparum 3D7 after 72 hrs in Malstat assay. In kind it is functional, organism-based. The settings on record: 3D7, 72 h. The method, boiled down: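 Synchronized ring-stage P. falciparum 3D7 plated at 1% parasitemia with compounds (in DMSO) at 1 nM–100 µM; 0.5% v/v DMSO alone as negative control. Cultured in vitro 72 h, then viability read by Malstat assay (parasite lactate dehydrogenase activity); dose-dependent effect quantified.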

The next assay deals with T1, Falcipain 2 (Plasmodium falciparum, UniProt Q9N6S8).
T1 sequence (Q9N6S8 whole entry): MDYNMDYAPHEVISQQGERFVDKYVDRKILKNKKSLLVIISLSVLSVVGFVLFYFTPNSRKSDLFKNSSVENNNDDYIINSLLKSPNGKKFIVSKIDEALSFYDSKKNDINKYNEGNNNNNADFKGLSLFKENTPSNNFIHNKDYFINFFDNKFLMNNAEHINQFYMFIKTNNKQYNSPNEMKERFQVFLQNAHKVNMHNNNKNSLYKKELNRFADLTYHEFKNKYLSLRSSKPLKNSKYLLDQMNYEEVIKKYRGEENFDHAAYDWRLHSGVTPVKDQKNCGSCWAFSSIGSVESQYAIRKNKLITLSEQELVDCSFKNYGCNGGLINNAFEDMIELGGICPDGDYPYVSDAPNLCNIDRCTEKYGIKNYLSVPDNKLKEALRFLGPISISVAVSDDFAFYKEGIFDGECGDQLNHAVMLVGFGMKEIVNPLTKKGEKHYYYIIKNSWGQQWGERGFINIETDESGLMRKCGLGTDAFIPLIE
Nature of the assay: (§1) Inhibition of Plasmodium falciparum recombinant falcipain-2. An outline of the steps:
(§2)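 Recombinant FP-2 in 100 mM sodium acetate pH 5.5, 10 mM DTT; Cbz-Phe-Arg-AMC 32 µM, fluorescence (ex 365/em 460 nm) monitored continuously 20 min at room temperature. Seven inhibitor levels within 0–10 µM; kobs from progress-curve fits, hyperbolic fit gave kinac and Kiapp, corrected with Km 21.5 µM; k2nd = kinac/Kinac. Two independent runs, each in duplicate.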

In assay [1] the target is T2, Falcipain 2 (Plasmodium falciparum) (UniProt Q9N6S8).
T2 sequence (whole entry): T1 sequence (Q9N6S8 whole entry)
The assay is described as §1. An outline of the steps: as §2

Another assay concerns the target Procathepsin L (Homo sapiens, UniProt P07711). The assay is described as follows: Inhibition of human cathepsin L. An outline of the steps:
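Cathepsin L continuous progress-curve assay with Cbz-Phe-Arg-AMC at 5 µM; Kiapp corrected to zero substrate using Km 6.5 µM to give Kinac. Two independent runs, each in duplicate.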

Regarding `CS(=O)(=O)/C=C/CNC(=O)CN1C(=O)[C@@H](COC(=O)Nc2ccc(Cl)cc2C(F)(F)F)N=C(c2ccccc2)c2ccccc21`, the pKi (usually the negative decadic logarithm of the Ki, by convention in mol/L) is 4.96 on Cathepsin B and 6.43 on Falcipain 2. Moreover, the results for the Kinact (on Cathepsin B; in assay [1]) were 0.048 min⁻¹ and 0.059 min⁻¹, respectively. Moreover, the pIC50 (in general, the IC50 on a negative log10 scale, so that one unit is a factor of ten) with Plasmodium falciparum is 4.74; on Falcipain 2, 5.10.
For the compound `O=C(CN1C(=O)[C@@H](COC(=O)Nc2ccc(Cl)cc2C(F)(F)F)N=C(c2ccccc2)c2ccccc21)N[C@H]1CC(=O)OC1O` (some centres not stated), the pIC50 on Falcipain 2 is 5.10.
For `COc1ccc(S(=O)(=O)/C=C/[C@H](CCc2ccccc2)NC(=O)CN2C(=O)[C@@H](COC(=O)Nc3ccc(Cl)cc3C(F)(F)F)N=C(c3ccccc3)c3ccccc32)cc1`, the values for the pKi at Cathepsin B and at Falcipain 2 were 5.48 and 7.28, respectively. Also, the Kinact on Cathepsin B came out at 0.045 min⁻¹; in assay [1], 0.034 min⁻¹. For the same compound, the pIC50 with Plasmodium falciparum was 4.22.
With `CCS(=O)(=O)/C=C/CNC(=O)CN1C(=O)[C@@H](COC(=O)Nc2ccc(Cl)cc2C(F)(F)F)N=C(c2ccccc2)c2ccccc21`, the pKi at Cathepsin B is 5.37; at Falcipain 2, 6.96. The values for the Kinact (on Cathepsin B; in assay [1]) were 0.039 min⁻¹ and 0.027 min⁻¹, respectively. For the same compound, the pIC50 with Plasmodium falciparum is 4.25; on Falcipain 2 it was 5.10.
Turning to `COc1ccc(S(=O)(=O)/C=C/CNC(=O)CN2C(=O)C(COC(=O)Nc3ccc(Cl)cc3C(F)(F)F)N=C(c3ccccc3)c3ccccc32)cc1` (configuration not stated), the values for the pKi on Cathepsin B, at Falcipain 2 and on Procathepsin L were 5.23, 6.92 and 4.85, respectively. In addition, the Kinact on Cathepsin B was 0.059 min⁻¹; in assay [1], 0.031 min⁻¹; at Procathepsin L, 0.1 min⁻¹. Besides, the pIC50 with Plasmodium falciparum is under 4.00; on Falcipain 2 it was 5.10.
As for `O=C(CN1C(=O)[C@@H](COC(=O)Nc2ccc(Cl)cc2C(F)(F)F)N=C(c2ccccc2)c2ccccc21)N[C@H](/C=C/S(=O)(=O)c1ccccc1)CCc1ccccc1`, the values for the pKi at Cathepsin B, at Falcipain 2 and at Procathepsin L were 5.51, 6.22 and 5.15, respectively. For the same compound, the Kinact on Cathepsin B stood at 0.039 min⁻¹; in assay [1], 0.11 min⁻¹; at Procathepsin L it was 0.12 min⁻¹. Besides, the pIC50 in the assay with Plasmodium falciparum was 5.04.
Take `CCS(=O)(=O)/C=C/[C@H](CCc1ccccc1)NC(=O)CN1C(=O)[C@@H](COC(=O)Nc2ccc(Cl)cc2C(F)(F)F)N=C(c2ccccc2)c2ccccc21`: the results for the pKi on Cathepsin B, at Falcipain 2 and on Procathepsin L were 5.36, 6.49 and 4.87, respectively. The Kinact at Cathepsin B was determined as 0.045 min⁻¹; in assay [1] it was 0.1 min⁻¹; at Procathepsin L, 0.1 min⁻¹. In the assay on Plasmodium falciparum, this compound showed a pIC50 of 5.04.
As to `CS(=O)(=O)/C=C/[C@H](CCc1ccccc1)NC(=O)CN1C(=O)[C@@H](COC(=O)Nc2ccc(Cl)cc2C(F)(F)F)N=C(c2ccccc2)c2ccccc21`, the pKi was 4.84 at Cathepsin B and 6.41 at Falcipain 2. Further, the figures for the Kinact (on Cathepsin B; in assay [1]) were 0.064 min⁻¹ and 0.16 min⁻¹, respectively. The pIC50 in the assay on Plasmodium falciparum was 4.26; on Falcipain 2, 5.10.
Consider `O=C(CN1C(=O)[C@@H](COC(=O)Nc2ccc(Cl)cc2C(F)(F)F)N=C(c2ccccc2)c2ccccc21)NC/C=C/S(=O)(=O)c1ccccc1`, for which the pKi was 5.34 at Cathepsin B, 6.85 at Falcipain 2 and 4.66 at Procathepsin L. In addition, the values for the Kinact (on Cathepsin B; in assay [1]; at Procathepsin L) were 0.047 min⁻¹, 0.033 min⁻¹ and 0.16 min⁻¹, respectively. In addition, the pIC50 in the assay on Plasmodium falciparum was 4.64; at Falcipain 2, 5.10.
On to `CC(C)C[C@H](NC(=O)[C@H]1O[C@@H]1C(=O)O)C(=O)NCCCCN=C(N)N` [E-64], for which the pIC50 in the assay on Plasmodium falciparum was 5.28. Also, the pKi at Falcipain 2 was 6.54. Moreover, the Kinact in assay [1] came to 0.46 min⁻¹.
